Experimental data reported in PMC10913540 (Journal of medicinal chemistry, 2021).

Legend:
X = X (Homo sapiens, UniProt P28074); experiment: In vitro proteasome activity assay, purified human 20S proteasome, Ac-WLA-AMC; type: biochemical
LMP2 [1] = molecular target: T1, LMP2 (Homo sapiens, UniProt P28065); experiment: In vitro proteasome activity assay, purified human 20S proteasome, Ac-PAL-AMC; type: biochemical; conditions: P3-proline substitution of 21, purified proteasome
LMP2 [2] = molecular target: T1, LMP2; experiment: In-cellulo LMP2 inhibition in RPMI-8226/ABCB1 vs parental RPMI-8226 cells; type: cell-based; conditions: either cell line
Outline: (§1)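 Lysates (14,000 g, 20 min, 4 °C; 5 μg protein) in 20 mM Tris-HCl, 0.5 mM EDTA, 0.035% SDS, pH 8.0, received Ac-PAL-AMC (LMP2) or Ac-ANW-AMC (LMP7), each at 100 μM. Fluorescence (ex 360/em 460 nm) was read every minute for 1 h. IC50s were compared between lines.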

LMP2 [3] = molecular target: LMP2 (Mus musculus, UniProt P28076); experiment: LMP2 activity in brain homogenates after single intravenous dosing; type: in vivo; conditions: ICR mice, single intravenous dosing 10 mg/kg, 1-hour post-dosing
[4] = Observation of overt toxicity during treatment; type: in vivo; conditions: Tg2576 or non-transgenic ICR mice during the test period
[5] = test system: retinal pigment epithelium (RPE); experiment: RPE flat mounts, anti-β-catenin immunostaining; type: in vivo, mouse
Outline: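 After behaviour testing, eyes from treated Tg2576 mice and from age-matched non-transgenic ICR mice were fixed in 4% paraformaldehyde (1 h, RT). Eyecups were dissected, retina removed, and RPE sheets permeabilised (0.2% Triton X-100, 15 min) and blocked (3% BSA, 1 h). Sheets were stained with anti-β-catenin (1:100, overnight 4 °C), then Alexa 555 secondary (1:1000, 2 h RT), and imaged by confocal microscopy. Images are representative of 3 independent replicates.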

Tg2576 mice = experiment: Morris water maze, probe trial and passive avoidance in Tg2576 mice; type: in vivo, mouse; conditions: 10 mg/kg twice weekly for 3 weeks
Outline: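 Tg2576 mice (9-month-old, acclimatised one month) were injected with 10 mg/kg twice weekly for 3 weeks. Morris water maze training ran on days 1–5: hidden platform 1–1.5 cm below 25 ± 1 °C water, three 60-s trials daily from randomised starts. The probe trial on day 6 tracked swimming for 60 s and recorded time in the former platform quadrant by video. Student's t-test, n=5.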

LMP7 = LMP7 (Homo sapiens, UniProt P28062); experiment: In-cellulo LMP7 inhibition in RPMI-8226/ABCB1 vs parental RPMI-8226 cells; type: cell-based; conditions: Supple. Table S1
Outline: as §1

[6] = In vitro metabolic stability in mouse whole blood; type: in vitro ADME; conditions: ICR mice, 1 μM, 0, 10 and 30 min, compared with YU102
Outline: (§2)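 Matrices came from male 7-week-old ICR mice: whole blood with 25 IU/mL heparin, and liver homogenised in ice-cold PBS (2.5 mL/g). After pre-incubation at 37 °C, test compound was added to 1 μM final. Sampling was at 0, 10 and 30 min for blood and 0, 10 and 20 min for liver. […] Remaining drug was measured by LC-MS/MS.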

IL-1α [7] = experiment: IL-1α release by LPS-activated BV-2 cells; type: cell-based, murine; conditions: LPS 1 μg/mL
Outline: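 BV-2 microglia were stimulated with LPS (1 μg/mL). IL-1α in the culture supernatants was measured by sandwich ELISA. Supernatants and standards (seven serial twofold dilutions) sat overnight at 4 °C on capture-antibody plates, then went through detection antibody (1 h), avidin-HRP (30 min), substrate, and a 2N H2SO4 stop. A450 was read. Three technical replicates, SD shown.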

[8] = In vitro metabolic stability in mouse liver homogenates; type: in vitro ADME; conditions: ICR mice, 1 μM, 0, 10 and 20 min, compared with YU102
Outline: as §2

ABCG2 = molecular target: T2, ABCG2 (Homo sapiens, UniProt Q9UNQ0); experiment: ABCG2 interaction assay; type: cell-based; conditions: MDCKII/ABCG2 cells, PhA 1 μM; DB-60 (20) 2 or 5 μM, Ko143 0.2 μM
T2 sequence (Q9UNQ0 1-655): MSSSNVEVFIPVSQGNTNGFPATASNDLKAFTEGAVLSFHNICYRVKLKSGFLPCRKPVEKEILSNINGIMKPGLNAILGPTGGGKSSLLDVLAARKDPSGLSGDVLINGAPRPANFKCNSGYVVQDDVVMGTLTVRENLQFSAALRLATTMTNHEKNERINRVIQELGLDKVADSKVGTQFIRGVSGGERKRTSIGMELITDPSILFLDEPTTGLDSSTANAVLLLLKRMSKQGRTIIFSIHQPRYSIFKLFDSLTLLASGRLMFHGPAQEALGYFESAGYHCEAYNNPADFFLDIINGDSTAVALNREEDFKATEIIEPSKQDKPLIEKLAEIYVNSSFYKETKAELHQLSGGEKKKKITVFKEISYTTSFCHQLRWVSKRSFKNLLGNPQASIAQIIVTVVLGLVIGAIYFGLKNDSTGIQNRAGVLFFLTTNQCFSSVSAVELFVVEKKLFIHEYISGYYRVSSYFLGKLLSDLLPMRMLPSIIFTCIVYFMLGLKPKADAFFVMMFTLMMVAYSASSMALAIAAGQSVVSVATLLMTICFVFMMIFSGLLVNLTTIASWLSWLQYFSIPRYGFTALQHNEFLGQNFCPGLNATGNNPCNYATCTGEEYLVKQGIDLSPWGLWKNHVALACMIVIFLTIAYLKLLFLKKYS

IL-1α [9] = experiment: Serum IL-1α levels in Tg2576 mice; type: in vivo, mouse; conditions: 10 mg/kg twice weekly for 3 weeks, vs vehicle
Outline: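 Serum from 9-month-old Tg2576 mice (dosed or vehicle) diluted 1:5, then incubated with IL-1α standards (seven serial twofold dilutions) on capture-antibody-coated plates for 2 h at room temperature. Five washes, detection antibody 1 h, avidin-HRP 30 min, five washes, substrate, stop with 2N H2SO4. Absorbance read at 450 nm; n=3.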

Row | Structure (SMILES) | IC50 (X) [µM] | LMP2 inhibitory potency compared with 21 (LMP2 [1]) | further results
1 | CC(C)C[C@H](NC(=O)[C@@H]1COCCCCCC(=O)N2CCCC[C@H]2C(=O)N1)C(=O)[C@@]1(C)CO1 [compound 36, (3S,16aS)-N-((S)-4-Methyl-1-((R)-2-methyloxiran-2-yl)-1-oxopentan-2-yl)-1,11-dioxotetradecahydro-2H-pyrido[2,1-f][1]oxa[4,7]diazacyclotridecine-3-carboxamide] | > 10 | substantial decrease in the LMP2 inhibitory potency | –
2 | CC(C)C[C@H](NC(=O)[C@@H]1COCCCCCCC(=O)NCC(=O)N2CCC[C@H]2C(=O)N1)C(=O)[C@@]1(C)CO1 [compound 27, (3S,19aS)-N-((S)-4-Methyl-1-((R)-2-methyloxiran-2-yl)-1-oxopentan-2-yl)-1,12,15-trioxooctadecahydropyrrolo[2,1-f][1]oxa[4,7,10]triazacycloheptadecine-3-carboxamide] | > 10 | – | LMP2 inhibition in RPMI-8226/ABCB1 and parental RPMI-8226 cells (LMP2 [2]): no LMP2 inhibition in either cell line
3 | CC(C)C[C@H](NC(=O)[C@@H]1COCCCCCC(=O)N2CCC[C@@]2(C)C(=O)N1)C(=O)[C@@]1(C)CO1 [compound 34, (3S,15aS)-15a-Methyl-N-((S)-4-methyl-1-((R)-2-methyloxiran-2-yl)-1-oxopentan-2-yl)-1,11-dioxotetradecahydropyrrolo[2,1-f][1]oxa[4,7]diazacyclotridecine-3-carboxamide] | > 10 | substantial decrease in the LMP2 inhibitory potency | –
4 | CC(C)C[C@H](NC(=O)[C@@H]1Cc2ccc(cc2)OCCCCCCC(=O)N2CCC[C@H]2C(=O)N1)C(=O)[C@@]1(C)CO1 [compound 16, (1^2S,4S)-N-((S)-4-Methyl-1-((R)-2-methyloxiran-2-yl)-1-oxopentan-2-yl)-2,14-dioxo-7-oxa-3-aza-1(2,1)-pyrrolidina-6(1,4)-benzenacyclotetradecaphane-4-carboxamide] | > 10 | – | –
5 | CC(C)C[C@H](NC(=O)[C@@H]1COCCCCCC(=O)N2CC(F)(F)C[C@H]2C(=O)N1)C(=O)[C@@]1(C)CO1 [compound 33, (3S,15aS)-14,14-Difluoro-N-((S)-4-methyl-1-((R)-2-methyloxiran-2-yl)-1-oxopentan-2-yl)-1,11-dioxotetradecahydropyrrolo[2,1-f][1]oxa[4,7]diazacyclotridecine-3-carboxamide] | > 10 | LMP2 inhibitory potency similar to 21 | –
6 | CC(C)C[C@H](NC(=O)[C@@H]1COCCCCCC(=O)NCC(=O)N2CCC[C@H]2C(=O)N1)C(=O)[C@@]1(C)CO1 [compound 26, (3S,18aS)-N-((S)-4-Methyl-1-((R)-2-methyloxiran-2-yl)-1-oxopentan-2-yl)-1,11,14-trioxohexadecahydro-6H-pyrrolo[2,1-f][1]oxa[4,7,10]triazacyclohexadecine-3-carboxamide] | > 10 | – | LMP2 inhibition in RPMI-8226/ABCB1 and parental RPMI-8226 cells (LMP2 [2]): no LMP2 inhibition in either cell line
7 | C[C@]1(C(=O)[C@H](Cc2ccccc2)NC(=O)[C@@H]2COCCCCCC(=O)N3CCC[C@H]3C(=O)N2)CO1 [compound 25, (3S,15aS)-N-((S)-1-((R)-2-Methyloxiran-2-yl)-1-oxo-3-phenylpropan-2-yl)-1,11-dioxotetradecahydropyrrolo[2,1-f][1]oxa[4,7]diazacyclotridecine-3-carboxamide] | > 10 | – | –
8 | CC(C)C[C@H](NC(=O)[C@@H]1COCCCCCC(=O)N2CC[C@H]2C(=O)N1)C(=O)[C@@]1(C)CO1 [compound 35, (10S,13S)-N-((S)-4-Methyl-1-((R)-2-methyloxiran-2-yl)-1-oxopentan-2-yl)-2,12-dioxo-8-oxa-1,11-diazabicyclo[11.2.0]pentadecane-10-carboxamide] | > 10 | LMP2 inhibitory potency similar to 21 | –
9 | C[C@]1(C(=O)[C@H](Cc2ccccc2)NC(=O)[C@@H]2Cc3ccc(cc3)OCCCCCCCC(=O)N3CCC[C@H]3C(=O)N2)CO1 [compound 20, (1^2S,4S)-N-((S)-1-((R)-2-Methyloxiran-2-yl)-1-oxo-3-phenylpropan-2-yl)-2,15-dioxo-7-oxa-3-aza-1(2,1)-pyrrolidina-6(1,4)-benzenacyclopentadecaphane-4-carboxamide] | – | – | inhibition of LMP2 activity in brain homogenates (LMP2 [3]): no appreciable inhibition of the LMP2 activity; overt toxicity [4]: No sign of overt toxicity; RPE structure in Tg2576 mice ([5]; Tg2576 mice after behavior tests, anti-β-catenin staining): displayed the orderly structure; RPE structural integrity in non-transgenic ICR mice ([5]; age-matching non-transgenic ICR mice treated with DB-60 (20)): not affected; probe trial: percentage of time spent in the target quadrant (Tg2576 mice; day 6, vs control): higher than control mice; passive avoidance test: step-through latency (Tg2576 mice; days 7-8, vs control): performed better in a fear-aggravated test (passive avoidance) than control mice; fold decrease of LMP7 inhibition, RPMI-8226/ABCB1 vs parental RPMI-8226 (LMP7): ~ 2 fold; metabolic stability in whole blood [6]: greater metabolic stability than YU102; release of IL-1α by LPS-activated microglial BV-2 cells (IL-1α [7]): decreased the release of IL-1α; stability in liver homogenates [8]: superior to YU102; inhibition of the ABCG2-mediated efflux of PhA (cellular accumulation of PhA) (ABCG2): no inhibition of the ABCG2-mediated efflux of PhA; serum levels of IL-1α (IL-1α [9]): lower in Tg2576 mice receiving DB-60 (20) treatment than the control mice
10 | CC(C)C[C@H](NC(=O)[C@@H]1COCCCCCC(=O)N2C[C@H](F)C[C@H]2C(=O)N1)C(=O)[C@@]1(C)CO1 [compound 32, (3S,14S,15aS)-14-Fluoro-N-((S)-4-methyl-1-((R)-2-methyloxiran-2-yl)-1-oxopentan-2-yl)-1,11-dioxotetradecahydropyrrolo[2,1-f][1]oxa[4,7]diazacyclotridecine-3-carboxamide] | > 10 | substantial decrease in the LMP2 inhibitory potency | –
